Results: ChEMBL document CHEMBL3352099, “Anti-osteoporotic and antioxidant activities of chemical constituents of the aerial parts of Ducrosia ismaelis” (Bioorg Med Chem Lett, 2014)

What was measured:
[1] = Antioxidant activity assessed as AAPH-induced peroxyl radical scavenging activity at 10 uM by oxygen radical absorbance assay relative to trolox; assay type: physicochemical
Summary of the method: (§1)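 Peroxyl radical scavenging measured by ORAC, a hydrogen atom transfer assay. Compounds tested at 1-10 µM. Values expressed as µM Trolox equivalents (TE).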

[2] = Antioxidant activity assessed as AAPH-induced peroxyl radical scavenging activity by oxygen radical absorbance assay; assay type: physicochemical; summary of the method: as §1
RAW264.7 [3] = test: Antiosteoporotic activity in mouse RAW264.7 cells assessed as inhibition of RANKL-induced osteoclast formation after 5 days by TRAP assay relative to untreated control; assay type: functional, cell-based
Summary of the method: (§2)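 RAW 264.7 pre-osteoclast cells induced to form osteoclasts with RANKL. Compounds tested at concentrations up to 10 µM. TRAP activity is expressed as percent of the untreated control, as mean ± SD with n = 3. The untreated control (C) and the RANKL-treated control (TC) are both included.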

RAW264.7 [4] = test: Antiosteoporotic activity in mouse RAW264.7 cells assessed as inhibition of RANKL-induced osteoclast formation at 10 uM after 5 days by TRAP assay relative to untreated control; assay type: functional; design: scale not given: the % may be the effect or the level left; summary of the method: as §2
[5] = Antioxidant activity assessed as reduction of Cu2+ to Cu+ at 10 uM by reduction assay relative to trolox; assay type: physicochemical
Summary of the method: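 Single electron transfer reducing-capacity assay measuring reduction of Cu2+ ions. Compounds tested at up to 10.0 µM. Values expressed as µM Trolox equivalents, as mean ± SD of three measurements.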

In the case of `OC[C@H]1O[C@@H](Oc2ccc3c(c2)OC[C@@]2(O)c4ccc(O)cc4O[C@@H]32)[C@H](O)[C@@H](O)[C@@H]1O`, the Ratio [1] is reported as greater than 20 and the Activity [2] is reported as “Dose-dependent effect”.
With `COc1cc([C@H]2OC[C@H]3[C@@H]2CO[C@@H]3c2cc(OC)c(O[C@@H]3O[C@H](CO)[C@@H](O)[C@H](O)[C@H]3O)c(OC)c2)cc(OC)c1O[C@@H]1O[C@H](CO)[C@@H](O)[C@H](O)[C@H]1O` [LIRIODENDRIN] the Activity (RAW264.7 [3]) was “Dose-dependent effect”, the Activity (RAW264.7 [4]) was 106.05% and the Activity [2] was “Dose-dependent effect”.
In the case of `COc1cc(/C=C/CO)ccc1O[C@@H]1O[C@H](CO)[C@@H](O)[C@H](O)[C@H]1O` [CONIFERIN], the Activity [2] is reported as “Dose-dependent effect”.
With `O=c1c(-c2ccc(O)cc2)coc2cc(O[C@@H]3O[C@H](CO)[C@@H](O)[C@H](O)[C@H]3O)cc(O)c12` [GENISTIN] the Ratio [1] was 26.55 and the Activity [2] was “Dose-dependent effect”.
For `CC(C)=CCc1c(O)ccc(C(=O)/C=C/c2ccc(O)cc2)c1O` [ISOBAVACHALCONE], the Ratio [1] was greater than 20 and the Activity [2] was “Dose-dependent effect”.
With `O=c1oc2cc(O)ccc2c2oc3cc(O)ccc3c12` [COUMESTROL] the Activity [2] was “Dose-dependent effect”.
With `COc1cc([C@H]2OC[C@H]3[C@@H]2CO[C@@H]3c2cc(OC)c(OC)c(OC)c2)cc(OC)c1O` the Ratio [5] was 23.44 and the Activity [2] was “Dose-dependent effect”.
In the case of `COc1cc(O)c2c(=O)c(-c3ccc(O[C@@H]4O[C@H](CO)[C@@H](O)[C@H](O)[C@H]4O)cc3)coc2c1`, the Activity [2] is reported as “Dose-dependent effect”.
For `O=c1c(-c2ccc(O[C@@H]3O[C@H](CO)[C@@H](O)[C@H](O)[C@H]3O)cc2)coc2cc(O)ccc12`, the Activity (RAW264.7 [3]) was “Dose-dependent effect”, the Activity (RAW264.7 [4]) was 104.77% and the Ratio [1] was greater than 20. The Activity [2] was “Dose-dependent effect”.
With `COC(=O)/C=C\c1ccc(O)c(CC=C(C)C)c1` the Activity (RAW264.7 [3]) was “Dose-dependent effect”, the Activity (RAW264.7 [4]) was 85.05% and the Activity [2] was “Dose-dependent effect”.
In the case of `O=C(c1ccc(O)cc1O[C@@H]1O[C@H](CO)[C@@H](O)[C@H](O)[C@H]1O)[C@H](O)Cc1ccc(O)cc1`, the Activity [2] is reported as “Dose-dependent effect”.
For `C=CCc1ccc(O[C@@H]2O[C@H](CO)[C@@H](O)[C@H](O)[C@H]2O)c(OC)c1` [CITRUSIN C], the Activity (RAW264.7 [3]) was “Dose-dependent effect”, the Activity (RAW264.7 [4]) was 100.93% and the Activity [2] was “Dose-dependent effect”.
In the case of `COc1cc([C@H]2OC[C@H]3[C@@H]2CO[C@@H]3c2ccc(O[C@@H]3O[C@H](CO)[C@@H](O)[C@H](O)[C@H]3O)c(OC)c2)ccc1O`, the Activity [2] is reported as “Dose-dependent effect”.
For `O=c1c(-c2ccc(O)cc2)coc2cc(O[C@@H]3O[C@H](CO)[C@@H](O)[C@H](O)[C@H]3O)ccc12` [DAIDZIN], the Ratio [1] was greater than 20 and the Activity [2] was “Dose-dependent effect”.
In the case of `CC1=CC(=O)CC(C)(C)[C@H]1CC[C@@H](C)O[C@@H]1O[C@H](CO)[C@@H](O)[C@H](O)[C@H]1O`, the Activity [2] is reported as “Dose-dependent effect”.
